Data: ChEMBL document CHEMBL1123145, “Synthesis of pyrrolizidine alkaloids indicine, intermedine, lycopsamine, and analogues and their N-oxides. Potential antitumor agents” (1985)

Assays:
Assay type in all cases: functional, Mus musculus
P388 [1] = test: Weight difference observed in survivors treated for antitumor activity against P388 Lymphocytic Leukemia system at a dose of 96 mg/kg
P388 [2] = test: Number of Survivors determined for antitumor activity against P388 Lymphocytic Leukemia system on day 5 at a dose of 96 mg/kg(6 out of 6)
P388 [3] = test: Number of Survivors determined for antitumor activity against P388 Lymphocytic Leukemia system on day 5 at a dose of 192 mg/kg (6 out of 6)
P388 [4] = test: Survival rate of the animals determined for antitumor activity against P388 Lymphocytic Leukemia system at a dose of 24 mg/kg
P388 [5] = test: Weight difference observed in survivors treated for antitumor activity against P388 Lymphocytic Leukemia system at a dose of 48 mg/kg
P388 [6] = test: Survival rate of the animals determined for antitumor activity against P388 Lymphocytic Leukemia system at a dose of 192 mg/kg
P388 [7] = test: Number of Survivors determined for antitumor activity against P388 Lymphocytic Leukemia system on day 5 at a dose of 48 mg/kg (6 out of 6)
P388 [8] = test: Survival rate of the animals determined for antitumor activity against P388 Lymphocytic Leukemia system at a dose of 96 mg/kg
P388 [9] = test: Survival rate of the animals determined for antitumor activity against P388 Lymphocytic Leukemia system at a dose of 48 mg/kg
P388 [10] = test: Weight difference observed in survivors treated for antitumor activity against P388 Lymphocytic Leukemia system at a dose of 192 mg/kg
P388 [11] = test: Number of Survivors determined for antitumor activity against P388 Lymphocytic Leukemia system on day 5 at a dose of 24 mg/kg (6 out of 6)
P388 [12] = test: Weight difference observed in survivors treated for antitumor activity against P388 Lymphocytic Leukemia system at a dose of 24 mg/kg
P388 [13] = test: Survival rate of the animals determined for antitumor activity against P388 Lymphocytic Leukemia system at a dose of 400 mg/kg (Group IV)
How it was run: (§1)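 P388 lymphocytic leukemia screen run in separate test groups (I–IV). Each group includes its own indicine N-oxide internal control, listed as the group's first entry. Survival and survivor weight change are read against that control. Material was limited, so some analogues were screened up to about 200 mg/kg maximum.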

P388 [14] = test: Weight difference observed in survivors treated for antitumor activity against P388 Lymphocytic Leukemia system at a dose of 1600 mg/kg (Group III); how it was run: as §1
P388 [15] = test: Number of Survivors determined for antitumor activity against P388 Lymphocytic Leukemia system on day 5 at a dose of 200 mg/kg (Group I)(6 out of 6)
P388 [16] = test: Survival rate of the animals determined for antitumor activity against P388 Lymphocytic Leukemia system at a dose of 1600 mg/kg (Group II)
P388 [17] = test: Number of Survivors determined for antitumor activity against P388 Lymphocytic Leukemia system on day 5 at a dose of 800 mg/kg (Group II)(6 out of 6)
P388 [18] = test: Survival rate of the animals determined for antitumor activity against P388 Lymphocytic Leukemia system at a dose of 1600 mg/kg (Group I)
P388 [19] = test: Weight difference observed in survivors treated for antitumor activity against P388 Lymphocytic Leukemia system at a dose of 800 mg/kg (Group I)
P388 [20] = test: Number of Survivors determined for antitumor activity against P388 Lymphocytic Leukemia system on day 5 at a dose of 1600 mg/kg (Group III)(5 out of 6)
P388 [21] = test: Weight difference observed in survivors treated for antitumor activity against P388 Lymphocytic Leukemia system at a dose of 800 mg/kg (Group II)
P388 [22] = test: Weight difference observed in survivors treated for antitumor activity against P388 Lymphocytic Leukemia system at a dose of 1600 mg/kg (Group II); how it was run: as §1
P388 [23] = test: Number of Survivors determined for antitumor activity against P388 Lymphocytic Leukemia system on day 5 at a dose of 400 mg/kg (Group II)(6 out of 6)
P388 [24] = test: Weight difference observed in survivors treated for antitumor activity against P388 Lymphocytic Leukemia system at a dose of 400 mg/kg (Group III); how it was run: as §1
P388 [25] = test: Number of Survivors determined for antitumor activity against P388 Lymphocytic Leukemia system on day 5 at a dose of 200 mg/kg (Group II)(6 out of 6)
P388 [26] = test: Number of Survivors determined for antitumor activity against P388 Lymphocytic Leukemia system on day 5 at a dose of 400 mg/kg (Group IV)(6 out of 6)
P388 [27] = test: Survival rate of the animals determined for antitumor activity against P388 Lymphocytic Leukemia system at a dose of 200 mg/kg (Group I)
P388 [28] = test: Weight difference observed in survivors treated for antitumor activity against P388 Lymphocytic Leukemia system at a dose of 400 mg/kg (Group I); how it was run: as §1
P388 [29] = test: Survival rate of the animals determined for antitumor activity against P388 Lymphocytic Leukemia system at a dose of 200 mg/kg (Group IV); how it was run: as §1
P388 [30] = test: Weight difference observed in survivors treated for antitumor activity against P388 Lymphocytic Leukemia system at a dose of 800 mg/kg (Group IV)
P388 [31] = test: Weight difference observed in survivors treated for antitumor activity against P388 Lymphocytic Leukemia system at a dose of 1600 mg/kg (Group I); how it was run: as §1
P388 [32] = test: Survival rate of the animals determined for antitumor activity against P388 Lymphocytic Leukemia system at a dose of 200 mg/kg (Group II); how it was run: as §1
P388 [33] = test: Number of Survivors determined for antitumor activity against P388 Lymphocytic Leukemia system on day 5 at a dose of 800 mg/kg (Group I)(6 out of 6)
P388 [34] = test: Survival rate of the animals determined for antitumor activity against P388 Lymphocytic Leukemia system at a dose of 400 mg/kg (Group I); how it was run: as §1
P388 [35] = test: Weight difference observed in survivors treated for antitumor activity against P388 Lymphocytic Leukemia system at a dose of 1600 mg/kg (Group IV); how it was run: as §1
P388 [36] = test: Survival rate of the animals determined for antitumor activity against P388 Lymphocytic Leukemia system at a dose of 800 mg/kg (Group II); how it was run: as §1
P388 [37] = test: Survival rate of the animals determined for antitumor activity against P388 Lymphocytic Leukemia system at a dose of 800 mg/kg (Group IV); how it was run: as §1
P388 [38] = test: Number of Survivors determined for antitumor activity against P388 Lymphocytic Leukemia system on day 5 at a dose of 1600 mg/kg (Group I) (6 out of 6)
P388 [39] = test: Number of Survivors determined for antitumor activity against P388 Lymphocytic Leukemia system on day 5 at a dose of 200 mg/kg (Group IV)(6 out of 6)
P388 [40] = test: Number of Survivors determined for antitumor activity against P388 Lymphocytic Leukemia system on day 5 at a dose of 200 mg/kg (Group III)(6 out of 6)
P388 [41] = test: Weight difference observed in survivors treated for antitumor activity against P388 Lymphocytic Leukemia system at a dose of 200 mg/kg (Group IV); how it was run: as §1
P388 [42] = test: Survival rate of the animals determined for antitumor activity against P388 Lymphocytic Leukemia system at a dose of 800 mg/kg (Group I); how it was run: as §1
P388 [43] = test: Weight difference observed in survivors treated for antitumor activity against P388 Lymphocytic Leukemia system at a dose of 200 mg/kg (Group II); how it was run: as §1
P388 [44] = test: Survival rate of the animals determined for antitumor activity against P388 Lymphocytic Leukemia system at a dose of 400 mg/kg (Group III); how it was run: as §1
P388 [45] = test: Survival rate of the animals determined for antitumor activity against P388 Lymphocytic Leukemia system at a dose of 400 mg/kg (Group II); how it was run: as §1
P388 [46] = test: Weight difference observed in survivors treated for antitumor activity against P388 Lymphocytic Leukemia system at a dose of 200 mg/kg (Group III); how it was run: as §1
P388 [47] = test: Weight difference observed in survivors treated for antitumor activity against P388 Lymphocytic Leukemia system at a dose of 400 mg/kg (Group IV); how it was run: as §1
P388 [48] = test: Number of Survivors determined for antitumor activity against P388 Lymphocytic Leukemia system on day 5 at a dose of 800 mg/kg (Group III)(6 out of 6)
P388 [49] = test: Number of Survivors determined for antitumor activity against P388 Lymphocytic Leukemia system on day 5 at a dose of 800 mg/kg (Group IV)(6 out of 6)
P388 [50] = test: Number of Survivors determined for antitumor activity against P388 Lymphocytic Leukemia system on day 5 at a dose of 1600 mg/kg (Group II)(6 out of 6)
P388 [51] = test: Number of Survivors determined for antitumor activity against P388 Lymphocytic Leukemia system on day 5 at a dose of 400 mg/kg (Group I)(6 out of 6)
P388 [52] = test: Weight difference observed in survivors treated for antitumor activity against P388 Lymphocytic Leukemia system at a dose of 800 mg/kg (Group III)
P388 [53] = test: Weight difference observed in survivors treated for antitumor activity against P388 Lymphocytic Leukemia system at a dose of 200 mg/kg (Group I); how it was run: as §1
P388 [54] = test: Weight difference observed in survivors treated for antitumor activity against P388 Lymphocytic Leukemia system at a dose of 400 mg/kg (Group II); how it was run: as §1
P388 [55] = test: Survival rate of the animals determined for antitumor activity against P388 Lymphocytic Leukemia system at a dose of 200 mg/kg (Group III); how it was run: as §1
P388 [56] = test: Number of Survivors determined for antitumor activity against P388 Lymphocytic Leukemia system on day 5 at a dose of 1600 mg/kg (Group IV)(5 out of 6)
P388 [57] = test: Survival rate of the animals determined for antitumor activity against P388 Lymphocytic Leukemia system at a dose of 800 mg/kg (Group III); how it was run: as §1
P388 [58] = test: Number of Survivors determined for antitumor activity against P388 Lymphocytic Leukemia system on day 5 at a dose of 400 mg/kg (Group III)(6 out of 6)

## CC(C)C(O)(C(=O)OCC1=CC[N+]2([O-])CC[C@@H](O)C12)C(C)O (stereo in doubt; form 3)
P388 [1]
  T-C: -0.1
P388 [2]
  Survivors: 6
P388 [3]
  Survivors: 6
P388 [4]
  T/C: 100%
P388 [5]
  T-C: -0.4
P388 [6]
  T/C: 109%
P388 [7]
  Survivors: 6
P388 [8]
  T/C: 107%
P388 [9]
  T/C: 105%
P388 [10]
  T-C: -1.1
P388 [11]
  Survivors: 6
P388 [12]
  T-C: -0.1

## CC(C)[C@](O)(C(=O)OCC1=CC[N+]2([O-])CC[C@@H](O)[C@@H]12)[C@H](C)O (stereo partly drawn) [INDICINE N-OXIDE]
P388 [13]
  T/C: 146%
P388 [14]
  T-C: -5.8
P388 [15]
  Survivors: 6
P388 [16]
  T/C: 117%
P388 [17]
  Survivors: 6
P388 [18]
  T/C: 142%
P388 [19]
  T-C: -3.2
P388 [20]
  Survivors: 5
P388 [21]
  T-C: -3.3
P388 [22]
  T-C: -3.7
P388 [23]
  Survivors: 6
P388 [24]
  T-C: -4.3
P388 [25]
  Survivors: 6
P388 [26]
  Survivors: 6
P388 [27]
  T/C: 133%
P388 [28]
  T-C: -1.6
P388 [29]
  T/C: 140%
P388 [30]
  T-C: -2.6
P388 [31]
  T-C: -2.2
P388 [32]
  T/C: 120%
P388 [33]
  Survivors: 6
P388 [34]
  T/C: 151%
P388 [35]
  T-C: -2.9
P388 [36]
  T/C: 200%
P388 [37]
  T/C: 112%
P388 [38]
  Survivors: 6
P388 [39]
  Survivors: 6
P388 [40]
  Survivors: 6
P388 [41]
  T-C: -0.7
P388 [42]
  T/C: 160%
P388 [43]
  T-C: -0.5
P388 [44]
  T/C: 191%
P388 [45]
  T/C: 145%
P388 [46]
  T-C: -2.9
P388 [47]
  T-C: -1.7
P388 [48]
  Survivors: 6
P388 [49]
  Survivors: 6
P388 [50]
  Survivors: 6
P388 [51]
  Survivors: 6
P388 [52]
  T-C: -4.7
P388 [53]
  T-C: -1.6
P388 [54]
  T-C: -1.9
P388 [55]
  T/C: 170%
P388 [56]
  Survivors: 5
P388 [57]
  T/C: 200%
P388 [58]
  Survivors: 6
